# Most compounds without a hit are left out; they make up all but 1.1% or so of the library.
# S1P4 antag – human S1P4 receptor antagonism; inhibition, % at 4.98 µM; AID 1510; O95977; actives 0.26% (n = 220,000); S1P4-expressing cells, antagonist mode, reporter read-out; in the data active = inhibition above about 29%;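 also: 0% = wells stimulated with agonist and 100% = vehicle wells without agonist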
# Target sequence (O95977 whole entry, looked up): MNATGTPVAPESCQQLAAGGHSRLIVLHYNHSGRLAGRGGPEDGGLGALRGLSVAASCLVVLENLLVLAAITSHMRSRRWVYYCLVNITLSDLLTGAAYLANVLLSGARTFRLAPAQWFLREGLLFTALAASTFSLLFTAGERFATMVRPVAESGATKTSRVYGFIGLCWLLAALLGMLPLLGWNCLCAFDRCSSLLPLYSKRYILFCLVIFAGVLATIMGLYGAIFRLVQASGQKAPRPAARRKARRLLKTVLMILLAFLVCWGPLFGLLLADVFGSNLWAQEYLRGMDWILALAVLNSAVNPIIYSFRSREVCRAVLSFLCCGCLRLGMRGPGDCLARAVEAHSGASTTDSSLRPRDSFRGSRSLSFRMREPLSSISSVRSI
# TNAP inh no acc – blocks human TNAP activity with no phosphate acceptor present. P05186. purified TNAP, CDP-star luminescence, 30 min. inhibition, % at 20 µM. actives 0.26% (n = 200,000). AID 1012;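 active = tissue-nonspecific alkaline phosphatase inhibition above about 50% at 20 µM in the single-dose screen, limit read from the data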;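 also: 0% = DMSO negative control and 100% = EDTA positive control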
# S1P4 ag – human S1P4 receptor agonism | O95977 | S1P4-expressing cell line, agonist reporter assay | activation, % at 4.98 µM | actives 0.35% (n = 220,000) | AID 1509; in the data active = activation above about 11%;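 also: 0% = DMSO vehicle and 100% = reference agonist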
# TNAP inh hi DEA – TNAP (human) inhibition, high acceptor; AID 1135; P05186; actives 0.03% (n = 200,000); inhibition, % at 20 µM; purified TNAP, CDP-star luminescence, 1 M DEA;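 active = over 50% inhibition of tissue-nonspecific alkaline phosphatase at 20 µM in the single-dose screen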;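 also: plate controls were DMSO wells for no effect and EDTA-quenched wells as full inhibition for full effect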
# TNAP act hiacc – TNAP (human) activation, high acceptor | P05186 | purified TNAP, CDP-star luminescence, 1 M DEA, 30 min; active compounds read high; 0 = EDTA background, 1 = DMSO-only activity | activation factor at 20 µM | 200,000 tested, under 10 active;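 active = activation factor at least 2 at 20 µM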
#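 Dosing: 20 µM single point. System: human TNAP. Amount: TNAP 1/800 final. Incubation: 30 min, room temperature. Read-out: TNAP activation factor scaled between EDTA and DMSO control wells. Signal: luminescence from CDP-star hydrolysis. Medium: 1 M DEA, pH 9.8, Mg2+, Zn2+. Control set: EDTA negative control, DMSO positive control.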
# S1P3 antag – antagonists of human S1P3 receptor; Q99500; CHO S1P3 NFAT-BLA reporter, FRET fluorescence, antagonist mode; inhibition, % at 4.98 µM; actives 0.27% (n = 170,000); AID 485;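 active = inhibition above the plate cutoff, the mean inhibition of test wells on that plate plus 3 SD, cut at about 28% in these data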;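 also: cells challenged with S1P at its EC80 of 0.8 µM; blue over green emission ratio from cleaved BLA substrate after 4 h stimulation; 0% = S1P-stimulated wells and 100% = unstimulated DMSO-only wells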
# S1P4 ag conf – human S1P4 agonism, confirmation; shares compounds with S1P4 ag; S1P4 agonist cell-based reporter assay; activation, % at 4.98 µM; actives 7% (n = 740); in the data active = activation above about 12%;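 also: 0% = vehicle and 100% = full reference agonist response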
# S1P1 ag – counter-screen for S1P4 agonists: agonists of human S1P1. shares compounds with S1P4 ag. S1P1 agonist cell-based assay, activation. activation, % at 4.98 µM. actives 4% (n = 740); in the data active = activation above about 21%;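 also: 0% = vehicle wells and 100% = reference agonist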
# An asterisk follows results filed as active; nt = no result shown.
SMILES,S1P4 antag,TNAP inh no acc,S1P4 ag,TNAP inh hi DEA,TNAP act hiacc,S1P3 antag,S1P4 ag conf,S1P1 ag
O=C(Cn1cncn1)c1ccccc1,-7,nt,1,nt,nt,2,nt,nt
CCOC(=O)C1=c2s/c(=C\c3ccncc3)c(=O)n2C(N)=C(C(=O)OC)C1c1ccncc1 (configuration not stated),-17,-9,2,-5,1.1,-2,nt,nt
O=C(O)c1cnn2c(-c3ccc(F)cc3)ccnc12,-2,-7,0,1,1,-22,nt,nt
Cc1c(C)c2cc(Cl)c(O)c(CN3CCN(C)CC3)c2oc1=O,-2,-7,15*,-4,1,nt,-1,-5
CC(Nc1cccnc1)=C(C#N)C#N,-8,-5,12*,1,1,-4,-3,15
COc1ccc(O)c(C2=Nc3ccccc3N=C(c3ccco3)C2)c1,-12,-1,69*,-2,1,nt,-3,3
Nn1c(SCC(=O)Nc2cccc(F)c2)nnc1C1CCCCC1,-4,-5,18*,-4,1,1,-1,7
Cc1cccc(C)c1N(CC(=O)N1CCN(c2ccccc2F)CC1)S(C)(=O)=O,4,-5,0,-1,1,-9,nt,nt
COc1cccc(CNc2cccc(C(F)(F)F)c2)c1O,6,-17,17*,-5,1.1,-17,-2,-4
CC(=O)c1cnc2sccn2c1=O,-6,-2,16*,5,0.9,-24,-3,-4
O=C(Nc1ccccc1)C1=C[C@H](c2csc3ccccc23)C[C@H](OCCCCO)O1,11,-8,-2,-4,1,-1,nt,nt
CCOC(=O)C1=C(C)NC(=O)NC1c1ccc(N2CCC(c3ccccc3)=N2)cc1 (configuration not stated),1,-17,15*,-9,1.1,-15,7,16
O=c1[nH]c(Cc2ccccn2)nc2scc(-c3ccccc3Cl)c12,4,-19,0,-7,1.1,-8,nt,nt
O=C(NCc1ccco1)c1cc2ccc(O)cc2oc1=O,-127,-14,112*,-7,1.1,-36,51*,84*
CCNc1nc2c(c(=O)[nH]c(=O)n2C)n1CC(C)C,-16,-6,3,2,1,-10,nt,nt
CN(c1nc2nonc2nc1NC1CC1)C1CCOC1 (configuration not stated),-5,-4,12*,-3,1,5,-2,5
Cc1cscc1NC(=O)/C=C/C(=O)O,7,nt,1,nt,nt,8,nt,nt
O=C(C1=NN(c2ccccc2)C2C(=O)N(c3ccc(Cl)cc3)C(=O)C12)c1ccccc1 (configuration not stated),0,-1,2,4,1,6,nt,nt
Cn1c(-n2c(CCCN3C(=O)c4ccccc4C3=O)nc3ccccc3c2=O)nc2ccccc21,6,-5,-1,-2,1,6,nt,nt
O=C(CN1C(=O)C2CCCCC2C1=O)Nc1nccs1 (configuration not stated),-4,-10,-1,-2,1,-2,nt,nt
O=C(Nc1cccnc1)c1ccc(C(=O)Nc2cccnc2)cc1,6,-9,0,-2,1,-14,nt,nt
COCn1c(-c2cccc(Br)c2)nc2ccccc21,15,-15,82*,-8,1.1,23,0,7
CCOc1cc(N2CCOCC2)c(OCC)cc1NC(=O)c1ccc(C)cc1,-6,-7,155*,-2,1,-3,-2,0
CC(=O)Nc1ccc(S(=O)(=O)n2nc(-c3ccc(C)cc3)nc2N)cc1,0,-6,21*,-5,1,6,-1,0
COc1ccc(/C=C/C(=O)CC(O)(c2ccccc2)C(F)(F)F)cc1 (configuration not stated),11,-8,0,-1,1,nt,nt,nt
SMILES,S1P4 antag,TNAP inh no acc,S1P4 ag,TNAP inh hi DEA,TNAP act hiacc,S1P3 antag,S1P4 ag conf,S1P1 ag
N#CCCN(/N=C/c1cccnc1)C1=NS(=O)(=O)c2ccccc21,-4,-3,47*,0,1,1,-1,3
O=S(=O)(CCNCc1cccs1)c1ccc(Cl)cc1,8,nt,36*,nt,nt,-15,-2,-2
CCOC(=O)C(C)/C(C)=N/NC(=O)CCC(=O)Nc1cc(C)ccc1C (configuration not stated),-2,33,2,-1,1,-13,nt,nt
COc1ccc(OC)c(N(CC(=O)Nc2cccnc2)S(=O)(=O)c2ccccc2)c1,4,-9,0,-4,1,nt,nt,nt
CCCC(=O)Nc1ccc(-c2nc3cc(C)c(C)cc3o2)cc1,5,-9,13*,-3,1,19,0,-4
O=C(O)c1ccc(/C=C2\SC(=S)N(Nc3ccccc3)C2=O)cc1,-12,nt,-1,nt,nt,9,nt,nt
CC(C)(C)c1ccc(N2C(=O)CSC2c2cccnc2)cc1 (configuration not stated),12,nt,99*,nt,nt,-3,-1,-6
CCc1ccc(NC(=O)N(CCN2CCOCC2)C2CCN(C(C)=O)CC2)cc1,-17,-2,16*,-8,1.1,4,-2,2
Cc1ccc(C(=O)NCCc2nnc3ccc(SCC(=O)Nc4ccccc4C)nn23)cc1,-2,-8,-1,3,1,-12,nt,nt
Cc1ccc(OCCN2CCN(c3ncnc4sc(C)c(C)c34)CC2)cc1,-17,-18,-4,-2,1,nt,nt,nt
O=C(COC(=O)C1=COCCO1)NC(=O)c1ccc(OC(F)F)cc1,-17,-17,1,-4,1,-5,nt,nt
CCCCC(CC(O)COCC(C)C)C(=O)NN (configuration not stated),-19,-7,42*,-6,1.1,4,-2,4
COc1ccc(-n2cc(CNCCc3cscn3)c(-c3ccccc3Cl)n2)cc1,-9,-10,112*,-6,1.1,-8,-1,-4
CC(C)CNS(=O)(=O)c1ccc(S(=O)(=O)N2CCC3(CC2)OCCO3)cc1,-8,-2,16*,-3,1,8,-1,-5
CCOC(=O)C1=C(C)Nc2nc(C)nn2C1c1ccc(C)cc1 (configuration not stated),-5,-3,13*,-4,1,-2,-3,-9
O=C(O)COCC(=O)NCc1csc2ccccc12,22,nt,2,nt,nt,1,nt,nt
Cc1cccc(OCC(=O)Nc2ncn[nH]2)c1C,-20,nt,24*,nt,nt,-3,-3,-4
COc1ccc2nc(C)cc(Sc3nc4ccccc4s3)c2c1,11,nt,2,nt,nt,-4,nt,nt
CCOc1cc(S(=O)(=O)NCCc2ccc(OC)c(OC)c2)c(OCC)cc1-n1cnnn1,-12,-2,73*,-3,1,nt,-2,0
